Converted amounts (≈) assume the structure as drawn. The source made the active and inactive calls. The rule behind the calls is not given here.
How the values were obtained:
[1] = Drug level in rat plasma at 2000 mg/kg, po measured after 24 hrs; format: ADME, organism-based; settings: in vivo
[2] = Drug metabolism in human liver microsomes assessed as metabolite retention time incubation for 45 mins; format: ADME, Microsome; settings: 0.75 h
How it was run: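 Incubation of substrate in pooled male and female human liver microsomes for 45 min; parent and metabolite resolved by LC-MS, metabolite identified by retention time and [M+H]+ ion.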

[3] = Drug metabolism in beta-naphthoflavone/phenobarbital-induced rat liver S9 fraction assessed as compound-D1 formation at 100 ug/ml in presence of NADPH measured after 4 hrs by UV-Vis spectroscopy; format: ADME, subcellular; settings: s9, 4 h
[4] = Drug metabolism in beta-naphthoflavone/phenobarbital-induced rat liver S9 fraction assessed as compound-D2 formation at 100 ug/ml in presence of NADPH measured after 4 hrs by UV-Vis spectroscopy; format: ADME, subcellular; settings: s9, 4 h
CYP1A1 = CYP1A1 (Homo sapiens, UniProt P04798); test: Drug metabolism assessed as human CYP1A1-mediated metabolism by measuring half life; format: ADME; settings: human CYP1A1 enzyme
CYP1A2 = CYP1A2 (Homo sapiens, UniProt P05177); test: Drug metabolism assessed as human CYP1A2-mediated metabolism by measuring half life; format: ADME; settings: human CYP1A2 enzyme
CYP2B6 = CYP2B6 (Homo sapiens, UniProt P20813); test: Drug metabolism assessed as human CYP2B6-mediated metabolism by measuring half life; format: ADME; settings: human CYP2B6 enzyme
CYP2C8 = CYP2C8 (Homo sapiens, UniProt P10632); test: Drug metabolism assessed as human CYP2C8-mediated metabolism by measuring half life; format: ADME; settings: human CYP2C8 enzyme
CYP2C9 = CYP2C9 (Homo sapiens, UniProt P11712); test: Drug metabolism assessed as human CYP2C9-mediated metabolism by measuring half life; format: ADME; settings: human CYP2C9 enzyme
CYP2C19 = CYP2C19 (Homo sapiens, UniProt P33261); test: Drug metabolism assessed as human CYP2C19-mediated metabolism by measuring half life; format: ADME; settings: human CYP2C19 enzyme
CYP2D6 = CYP2D6 (Homo sapiens, UniProt P10635); test: Drug metabolism assessed as human CYP2D6-mediated metabolism by measuring half life; format: ADME; settings: human CYP2D6 enzyme
CYP3A4 = CYP3A4 (Homo sapiens, UniProt P08684); test: Drug metabolism assessed as human CYP3A4-mediated metabolism by measuring half life; format: ADME; settings: human CYP3A4 enzyme
Cytochrome P450 1A2 [5] = target: T1, Cytochrome P450 1A2 (Homo sapiens, UniProt P05177); test: Drug metabolism assessed as human CYP1A2-mediated metabolism by measuring DHD1 formation; format: ADME; settings: recombinant enzyme
T1 sequence (P05177 whole entry): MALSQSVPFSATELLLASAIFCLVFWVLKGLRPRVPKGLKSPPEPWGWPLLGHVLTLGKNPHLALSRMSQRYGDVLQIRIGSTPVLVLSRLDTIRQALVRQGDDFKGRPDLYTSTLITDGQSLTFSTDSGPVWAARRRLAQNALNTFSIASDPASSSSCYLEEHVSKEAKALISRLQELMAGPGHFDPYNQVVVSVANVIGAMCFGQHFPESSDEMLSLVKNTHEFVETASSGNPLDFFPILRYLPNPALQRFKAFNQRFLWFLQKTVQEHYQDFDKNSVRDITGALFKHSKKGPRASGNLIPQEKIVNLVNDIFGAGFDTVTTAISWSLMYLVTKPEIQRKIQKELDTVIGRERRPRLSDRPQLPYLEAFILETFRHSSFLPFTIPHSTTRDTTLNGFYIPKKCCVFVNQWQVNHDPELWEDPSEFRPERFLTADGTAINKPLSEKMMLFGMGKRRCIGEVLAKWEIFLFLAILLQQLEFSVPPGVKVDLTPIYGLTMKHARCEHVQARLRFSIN

Cytochrome P450 2B6 [6] = target: T2, Cytochrome P450 2B6 (Homo sapiens, UniProt P20813); test: Drug metabolism assessed as human CYP2B6-mediated metabolism by measuring DHD1 formation; format: ADME; settings: recombinant enzyme
Cytochrome P450 2D6 [7] = target: T3, Cytochrome P450 2D6 (Homo sapiens, UniProt P10635); test: Drug metabolism assessed as human CYP2D6-mediated metabolism by measuring DHD1 formation; format: ADME; settings: recombinant enzyme
Cytochrome P450 1A1 = Cytochrome P450 1A1 (Homo sapiens, UniProt P04798); test: Drug metabolism assessed as human CYP1A1-mediated metabolism by measuring DHD3 formation; format: ADME; settings: recombinant enzyme
Cytochrome P450 1A2 [8] = target: T1, Cytochrome P450 1A2; test: Drug metabolism assessed as human CYP1A2-mediated metabolism by measuring DHD3 formation; format: ADME; settings: recombinant enzyme
Cytochrome P450 2B6 [9] = target: T2, Cytochrome P450 2B6; test: Drug metabolism assessed as human CYP2B6-mediated metabolism by measuring DHD3 formation; format: ADME; settings: recombinant enzyme
Cytochrome P450 2C8 = Cytochrome P450 2C8 (Homo sapiens, UniProt P10632); test: Drug metabolism assessed as human CYP2C8-mediated metabolism by measuring DHD3 formation; format: ADME; settings: recombinant enzyme
Cytochrome P450 2C9 = Cytochrome P450 2C9 (Homo sapiens, UniProt P11712); test: Drug metabolism assessed as human CYP2C9-mediated metabolism by measuring DHD3 formation; format: ADME; settings: recombinant enzyme
Cytochrome P450 2C19 = Cytochrome P450 2C19 (Homo sapiens, UniProt P33261); test: Drug metabolism assessed as human CYP2C19-mediated metabolism by measuring DHD3 formation; format: ADME; settings: recombinant enzyme
Cytochrome P450 2D6 [10] = target: T3, Cytochrome P450 2D6; test: Drug metabolism assessed as human CYP2D6-mediated metabolism by measuring DHD3 formation; format: ADME; settings: recombinant enzyme
Cytochrome P450 3A4 = Cytochrome P450 3A4 (Homo sapiens, UniProt P08684); test: Drug metabolism assessed as human CYP3A4-mediated metabolism by measuring DHD3 formation; format: ADME; settings: recombinant enzyme
[11] = Intrinsic clearance in human liver microsomes in presence of CYP1A inhibitor alpha-naphthoflavone; format: ADME, Microsome; settings: with alpha-naphthoflavone (CYP1A inhibitor), read-out: CLH
[12] = Intrinsic clearance in human liver microsomes in presence of CYP2B6 inhibitor Ticlopidine; format: ADME, Microsome; settings: with Ticlopidine (CYP2B6 inhibitor), read-out: CLH
[13] = Intrinsic clearance in human liver microsomes in presence of CYP2D6 inhibitor Quinidine; format: ADME, Microsome; settings: with Quinidine (CYP2D6 inhibitor), read-out: CLH
[14] = Intrinsic clearance in human liver microsomes; format: ADME, Microsome; settings: read-out: CLH
[15] = Drug metabolism in rat plasma assessed as formation of glucuronide conjugate of dihydrodiol at 2000 mg/kg, po dosed for 28 days; format: ADME, organism-based; settings: in vivo, 672 h
[16] = Drug metabolism in rat plasma assessed as formation of O-glucuronide conjugate of aromatized diol at 2000 mg/kg, po dosed for 28 days; format: ADME, organism-based; settings: in vivo, 672 h
Cytochrome P450 1A2 [17] = target: T1, Cytochrome P450 1A2; test: Inhibition of CYP1A2 in human liver microsomes; format: ADME
[18] = Effect on microsomal protein concentrations in minipig at 500 mg/kg/day, po for 39 weeks; format: ADME, organism-based, Sus scrofa domesticus; settings: pig, in vivo, 6552 h
[19] = Effect on total cytochrome P450 content in minipig at 500 mg/kg/day, po for 39 weeks; format: ADME, organism-based, Sus scrofa domesticus; settings: pig, in vivo, 6552 h
Rattus norvegicus [20] = test: Effect on microsomal protein concentrations in rat at 2000 mg/kg/day, po for 28 days; format: ADME, organism-based; settings: in vivo, 672 h
How it was run: (§1)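 Rats dosed 2000 mg/kg/day by oral gavage for 28 days; liver microsomes prepared, microsomal protein concentration and total P450 content measured.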

Rattus norvegicus [21] = test: Effect on total cytochrome P450 content in rat at 2000 mg/kg/day, po for 28 days; format: ADME, organism-based; settings: in vivo, 672 h; how it was run: as §1
[22] = Induction of CYP1A1/2 enzymes in male minipig assessed as increase in EROD enzyme activity at 500 mg/kg/day, po for 39 weeks relative to control; format: ADME, organism-based, Sus scrofa domesticus; settings: pig, in vivo, 6552 h
[23] = Induction of CYP2B enzymes in male minipig assessed as increase in PROD enzyme activity at 500 mg/kg/day, po for 39 weeks relative to control; format: ADME, organism-based, Sus scrofa domesticus; settings: pig, in vivo, 6552 h
[24] = Induction of CYP3A enzymes in minipig assessed as increase in testosterone hydroxylase activity at 500 mg/kg/day, po for 39 weeks relative to control; format: ADME, organism-based, Sus scrofa domesticus; settings: pig, in vivo, 6552 h
[25] = Induction of CYP2E1 enzymes in minipig assessed as increase in 11-hydroxylase activity at 500 mg/kg/day, po for 39 weeks relative to control; format: ADME, organism-based, Sus scrofa domesticus; settings: pig, in vivo, 6552 h
[26] = Induction of CYP4A enzymes in minipig assessed as increase in 12-hydroxylase activity at 500 mg/kg/day, po for 39 weeks relative to control; format: ADME, organism-based, Sus scrofa domesticus; settings: pig, in vivo, 6552 h
[27] = Kinetic aqueous solubility of the compound; format: physicochemical; settings: buffer; read-out: Kinetic_solubility
[28] = Permeability at pH 7.4 by PAMPA; format: ADME; settings: read-out: permeability
[29] = Protein binding in mouse plasma assessed as bound fraction; format: ADME, cell-free; settings: read-out: PPB (converted)
How it was run: (§2)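 Binding measured in 100% plasma; reported as fraction bound.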

[30] = Protein binding in human plasma assessed as bound fraction; format: ADME, cell-free; settings: read-out: PPB (converted); how it was run: as §2
[31] = Half life in mouse liver S9 fraction; format: ADME, subcellular
How it was run: (§3)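 Metabolic stability of the dihydrodiols measured in vitro with mouse and human liver S9 fractions and with mouse and human hepatocytes; half-life from substrate depletion.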

[32] = Half life in human liver S9 fraction; format: ADME, subcellular; how it was run: as §3
[33] = Intrinsic clearance in mouse liver S9 fraction; format: ADME, subcellular; settings: read-out: CLH
[34] = Intrinsic clearance in human liver S9 fraction; format: ADME, subcellular; settings: read-out: CLH
[35] = tested on: UDP-glucuronosyltransferases (UGTs); test: Drug metabolism assessed as human UGT-mediated metabolism by measuring half life for DHD3 formation; format: ADME, protein assay
Homo sapiens = species: Homo sapiens; test: Substrate activity at MDR4 (unknown origin)

T2 sequence (P20813 whole entry): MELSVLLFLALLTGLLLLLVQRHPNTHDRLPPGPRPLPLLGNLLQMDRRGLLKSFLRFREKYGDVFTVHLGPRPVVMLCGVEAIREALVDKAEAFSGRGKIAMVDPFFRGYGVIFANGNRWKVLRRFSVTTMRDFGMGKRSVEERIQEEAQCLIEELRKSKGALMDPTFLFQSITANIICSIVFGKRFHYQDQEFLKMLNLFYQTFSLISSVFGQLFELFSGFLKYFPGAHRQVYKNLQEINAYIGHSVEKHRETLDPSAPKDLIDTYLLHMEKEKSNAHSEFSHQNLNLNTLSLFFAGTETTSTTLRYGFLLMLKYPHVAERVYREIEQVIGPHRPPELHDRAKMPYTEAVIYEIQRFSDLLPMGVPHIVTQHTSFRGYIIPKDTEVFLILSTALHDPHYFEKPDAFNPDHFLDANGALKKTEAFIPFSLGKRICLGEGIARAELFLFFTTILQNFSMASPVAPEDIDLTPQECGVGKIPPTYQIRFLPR
T3 sequence (P10635 whole entry): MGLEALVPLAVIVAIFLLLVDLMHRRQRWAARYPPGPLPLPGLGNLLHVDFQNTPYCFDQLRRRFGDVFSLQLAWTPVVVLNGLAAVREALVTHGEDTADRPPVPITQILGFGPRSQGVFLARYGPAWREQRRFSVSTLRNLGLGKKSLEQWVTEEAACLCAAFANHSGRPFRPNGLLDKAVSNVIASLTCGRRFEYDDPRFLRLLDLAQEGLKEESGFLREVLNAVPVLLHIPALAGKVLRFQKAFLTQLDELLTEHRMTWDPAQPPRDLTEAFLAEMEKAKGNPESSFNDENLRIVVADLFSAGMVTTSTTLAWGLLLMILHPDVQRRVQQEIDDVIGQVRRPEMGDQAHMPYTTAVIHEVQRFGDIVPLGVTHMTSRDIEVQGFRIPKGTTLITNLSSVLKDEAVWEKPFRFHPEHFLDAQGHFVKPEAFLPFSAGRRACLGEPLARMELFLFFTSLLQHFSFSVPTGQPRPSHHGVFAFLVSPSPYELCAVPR
CYP3A4, sequence (P08684 whole entry): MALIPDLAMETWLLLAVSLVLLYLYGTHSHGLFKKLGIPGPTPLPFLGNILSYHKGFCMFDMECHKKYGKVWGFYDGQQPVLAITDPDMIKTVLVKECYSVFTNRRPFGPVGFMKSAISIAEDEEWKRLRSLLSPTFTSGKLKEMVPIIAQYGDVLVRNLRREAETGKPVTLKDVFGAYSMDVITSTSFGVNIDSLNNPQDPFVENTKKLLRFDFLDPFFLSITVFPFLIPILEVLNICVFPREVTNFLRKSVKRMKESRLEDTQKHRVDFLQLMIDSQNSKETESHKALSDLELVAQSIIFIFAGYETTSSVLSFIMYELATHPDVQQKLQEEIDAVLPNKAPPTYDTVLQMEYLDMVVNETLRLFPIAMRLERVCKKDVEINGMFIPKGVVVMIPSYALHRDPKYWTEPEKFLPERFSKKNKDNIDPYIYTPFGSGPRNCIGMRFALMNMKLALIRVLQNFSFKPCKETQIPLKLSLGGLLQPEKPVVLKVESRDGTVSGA
Cytochrome P450 3A4, sequence (P08684 whole entry): as above
CYP2B6, sequence (P20813 whole entry): as the sequence (P20813 whole entry) above
CYP2C8, sequence (P10632 whole entry): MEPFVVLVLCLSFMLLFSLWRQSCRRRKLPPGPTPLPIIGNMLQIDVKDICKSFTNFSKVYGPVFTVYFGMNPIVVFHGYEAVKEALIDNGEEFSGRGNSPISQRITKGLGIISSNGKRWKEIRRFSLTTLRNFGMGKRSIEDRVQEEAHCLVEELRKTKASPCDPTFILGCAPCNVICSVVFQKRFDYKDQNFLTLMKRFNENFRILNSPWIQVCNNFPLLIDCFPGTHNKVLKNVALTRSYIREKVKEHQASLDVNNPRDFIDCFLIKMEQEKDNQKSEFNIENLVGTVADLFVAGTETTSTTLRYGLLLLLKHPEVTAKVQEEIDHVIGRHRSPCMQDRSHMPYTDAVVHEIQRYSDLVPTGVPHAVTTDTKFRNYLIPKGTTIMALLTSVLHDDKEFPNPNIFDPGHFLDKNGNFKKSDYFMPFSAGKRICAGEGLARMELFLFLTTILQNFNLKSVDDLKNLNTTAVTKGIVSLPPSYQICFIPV
Cytochrome P450 2C8, sequence (P10632 whole entry): as above
Cytochrome P450 2C19, sequence (P33261 whole entry): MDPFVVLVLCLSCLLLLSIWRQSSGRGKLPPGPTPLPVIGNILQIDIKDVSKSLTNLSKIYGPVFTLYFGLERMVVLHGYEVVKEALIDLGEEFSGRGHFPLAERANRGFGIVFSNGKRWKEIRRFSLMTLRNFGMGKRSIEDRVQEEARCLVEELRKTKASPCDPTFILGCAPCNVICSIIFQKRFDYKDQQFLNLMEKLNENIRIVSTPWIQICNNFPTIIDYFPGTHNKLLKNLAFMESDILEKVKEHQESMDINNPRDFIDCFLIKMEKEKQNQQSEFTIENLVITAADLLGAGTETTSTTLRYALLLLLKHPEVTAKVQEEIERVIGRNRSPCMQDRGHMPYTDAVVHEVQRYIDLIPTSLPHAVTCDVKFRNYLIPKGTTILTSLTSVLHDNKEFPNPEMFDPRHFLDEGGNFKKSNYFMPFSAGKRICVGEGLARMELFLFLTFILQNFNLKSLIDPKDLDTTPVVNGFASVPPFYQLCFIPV
CYP2C19, sequence (P33261 whole entry): as above
Cytochrome P450 2C9, sequence (P11712 whole entry): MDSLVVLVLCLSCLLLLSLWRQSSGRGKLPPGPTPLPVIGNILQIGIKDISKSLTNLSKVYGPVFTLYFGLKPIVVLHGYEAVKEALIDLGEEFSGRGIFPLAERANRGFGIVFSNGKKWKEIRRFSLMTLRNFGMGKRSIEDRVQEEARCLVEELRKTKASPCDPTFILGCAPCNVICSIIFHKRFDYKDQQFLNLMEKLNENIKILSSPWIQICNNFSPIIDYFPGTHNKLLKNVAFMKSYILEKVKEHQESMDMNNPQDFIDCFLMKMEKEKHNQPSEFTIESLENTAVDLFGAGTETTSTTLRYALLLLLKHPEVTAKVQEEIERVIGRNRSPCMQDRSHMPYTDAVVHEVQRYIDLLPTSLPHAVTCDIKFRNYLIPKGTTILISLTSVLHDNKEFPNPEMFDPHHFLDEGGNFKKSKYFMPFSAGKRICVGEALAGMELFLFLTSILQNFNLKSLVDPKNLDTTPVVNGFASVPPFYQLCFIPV
CYP2C9, sequence (P11712 whole entry): as above
CYP2D6, sequence (P10635 whole entry): as the sequence (P10635 whole entry) above
CYP1A1, sequence (P04798 whole entry): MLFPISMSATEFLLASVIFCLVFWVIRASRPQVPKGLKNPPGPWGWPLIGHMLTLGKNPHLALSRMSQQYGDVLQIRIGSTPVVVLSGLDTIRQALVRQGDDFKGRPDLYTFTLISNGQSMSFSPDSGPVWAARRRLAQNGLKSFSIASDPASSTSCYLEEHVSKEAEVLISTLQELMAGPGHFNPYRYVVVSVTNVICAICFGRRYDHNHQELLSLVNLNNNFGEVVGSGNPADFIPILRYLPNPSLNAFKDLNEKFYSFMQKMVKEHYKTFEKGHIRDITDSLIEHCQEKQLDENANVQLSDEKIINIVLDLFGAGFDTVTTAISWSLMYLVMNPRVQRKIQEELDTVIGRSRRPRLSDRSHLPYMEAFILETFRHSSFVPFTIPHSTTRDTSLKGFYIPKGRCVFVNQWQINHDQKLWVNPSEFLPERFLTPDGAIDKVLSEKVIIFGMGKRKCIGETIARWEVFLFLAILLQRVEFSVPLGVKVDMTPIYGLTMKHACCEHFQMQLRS
Cytochrome P450 1A1, sequence (P04798 whole entry): as above

CCS(=O)(=O)c1ccc2oc(-c3ccc4ccccc4c3)nc2c1 [EZUTROMID]
Drug uptake [1]: 38 to 89% | Retention_time [2]: 5.7 min | Drug metabolism [3]: Metabolite_Detected | Drug metabolism [4]: Metabolite_Detected | half-life (CYP1A1): 2.16 min | half-life (CYP1A2): 2.62 min | half-life (CYP2B6): ≥ 3 h | half-life (CYP2C8): ≥ 3 h | half-life (CYP2C9): ≥ 3 h | half-life (CYP2C19): ≥ 3 h | half-life (CYP2D6): ≥ 3 h | half-life (CYP3A4): ≥ 3 h | Drug metabolism (Cytochrome P450 1A2 [5]): Metabolite_Detected | Drug metabolism (Cytochrome P450 2B6 [6]): Metabolite_Detected | Drug metabolism (Cytochrome P450 2D6 [7]): Metabolite_Detected | Drug metabolism (Cytochrome P450 1A1): Metabolite_Notdetected | Drug metabolism (Cytochrome P450 1A2 [8]): Metabolite_Notdetected | Drug metabolism (Cytochrome P450 2B6 [9]): Metabolite_Notdetected | Drug metabolism (Cytochrome P450 2C8): Metabolite_Notdetected | Drug metabolism (Cytochrome P450 2C9): Metabolite_Notdetected | Drug metabolism (Cytochrome P450 2C19): Metabolite_Notdetected | Drug metabolism (Cytochrome P450 2D6 [10]): Metabolite_Notdetected | Drug metabolism (Cytochrome P450 3A4): Metabolite_Notdetected | microsomal CLint [11]: 5.06 µL/min/mg | microsomal CLint [12]: 21.4 µL/min/mg | microsomal CLint [13]: 35.1 µL/min/mg | microsomal CLint [14]: 50.7 µL/min/mg | Drug metabolism [15]: Metabolite_Detected | Drug metabolism [16]: Metabolite_Detected | IC50 (Cytochrome P450 1A2 [17]): 5.4 µM | Activity [18]: Non-Toxic | Activity [19]: Non-Toxic | Activity (Rattus norvegicus [20]): Non-Toxic | Activity (Rattus norvegicus [21]): Non-Toxic | Activity [22]: Not Active | Activity [23]: Not Active | Activity [24]: Not Active | Activity [25]: Not Active | Activity [26]: Not Active | solubility kinetic [27]: 1 to 2 µM (≈ 0.337 to 0.675 µg/mL) | Papp [28]: 9.5 ×10⁻⁶ cm/s | fraction unbound [29]: 0.005 | fraction unbound [30]: 0.01 | half-life [31]: 1.23 h | half-life [32]: 1.68 h | microsomal CLint [33]: 19 µL/min/mg | microsomal CLint [34]: 14 µL/min/mg | t1/2 [35]: > 4 h | Activity (Homo sapiens): inactive
